# Test results as given in ChEMBL document CHEMBL4270599, “Synthesis of a 3'-C-ethynyl-β-d-ribofuranose purine nucleoside library: Discovery of C7-deazapurine analogs as potent antiproliferative nucleosides” (Eur J Med Chem, 2018).
# Test system: Vaccinia virus
# Assay: Antiviral activity against Vaccinia virus Lederle infected in HELF cells assessed as inhibition of virus-induced cytopathogenicity
# Type: functional, organism-based
# Settings: Orthopoxvirus vaccinia
# In short: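 Confluent human embryonic lung fibroblast monolayers in 96-well plates were infected with 100 CCID50 of virus or, for VZV, 20 PFU, in the presence of varying compound concentrations. For HCMV/VZV-type assays, residual virus was removed after 1–2 h before compound addition. Cytopathicity or plaque formation was scored once complete in untreated infected controls. […] Highest concentration tested was 100 μM.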
row,Compound,EC50 [µM]
1,C#C[C@@]1(O)[C@@H](CO)O[C@@H](n2ccc3c(Cl)ccnc32)[C@@H]1O,> 100
2,Nc1nc2c(ncn2COC(CO)CO)c(=O)[nH]1 [GANCICLOVIR],> 100
3,C#C[C@@]1(O)[C@@H](CO)O[C@@H](n2cc(I)c3c(Cl)ccnc32)[C@@H]1O,> 100
4,C#C[C@@]1(O)[C@@H](CO)O[C@@H](n2cc(Br)c3c(Cl)ccnc32)[C@@H]1O,> 100
5,Nc1nc2c(ncn2COCCO)c(=O)[nH]1 [ACYCLOVIR],> 250
6,CC[C@@]1(O)[C@@H](CO)O[C@@H](n2cc(Cl)c3c(N)ncnc32)[C@@H]1O,0.73
7,C#C[C@@]1(O)[C@@H](CO)O[C@@H](n2cc(Cl)c3c(Cl)ccnc32)[C@@H]1O,> 100
